Values belong to the molecule of their own block, whether it stands above or below them. Peptide text beside a SMILES is read from it. * marks the point of attachment. Boc = CC(C)(C)OC(=O)*
Assays:
[1] = Compound was evaluated for the inhibition of Leucine aminopeptidase and the inhibition constant was determined after preincubating the enzyme and inhibitor
Cytosol aminopeptidase = Cytosol aminopeptidase (Homo sapiens, UniProt P28838); experiment: Compound was evaluated for the inhibition of Leucine aminopeptidase and the inhibition constant was determined after preincubating the enzyme and inhibitor
Outline: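 For initial rates, enzyme was added to substrate plus inhibitor to start the reaction. For steady-state rates, enzyme was preincubated 15-20 min with inhibitor, then substrate was added. Double-reciprocal (Lineweaver-Burk) analysis was used.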

[2] = target: Cytosol aminopeptidase (Sus scrofa) (UniProt P28839); experiment: Compound was evaluated for the inhibition of Leucine aminopeptidase from porcine kidney and the inhibition constant was determined after preincubating the enzyme and inhibitor
[3] = target: Cytosol aminopeptidase (Sus scrofa) (UniProt P28839); experiment: Compound was evaluated for the inhibition of Leucine aminopeptidase and the inhibition constant was determined after preincubating the enzyme and inhibitor
[4] = target: Cytosol aminopeptidase (Sus scrofa) (UniProt P28839); experiment: as above; remark: listed apart in the source

Chain of Cytosol aminopeptidase (Sus scrofa) (P28839 whole entry, looked up): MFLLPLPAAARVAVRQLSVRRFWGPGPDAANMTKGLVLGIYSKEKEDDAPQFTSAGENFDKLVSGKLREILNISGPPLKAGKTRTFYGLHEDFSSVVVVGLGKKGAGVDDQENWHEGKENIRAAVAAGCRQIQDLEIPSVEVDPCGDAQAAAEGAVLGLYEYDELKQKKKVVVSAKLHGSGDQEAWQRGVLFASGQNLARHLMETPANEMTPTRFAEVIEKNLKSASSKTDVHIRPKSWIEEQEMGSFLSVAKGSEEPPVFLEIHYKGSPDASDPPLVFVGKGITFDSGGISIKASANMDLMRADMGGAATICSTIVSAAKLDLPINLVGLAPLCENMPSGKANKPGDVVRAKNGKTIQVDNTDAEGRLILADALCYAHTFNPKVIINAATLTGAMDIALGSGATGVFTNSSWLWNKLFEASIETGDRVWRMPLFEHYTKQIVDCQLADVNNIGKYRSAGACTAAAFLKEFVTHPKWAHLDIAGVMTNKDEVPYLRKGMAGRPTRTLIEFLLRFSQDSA
Chain of Cytosol aminopeptidase (P28838 whole entry): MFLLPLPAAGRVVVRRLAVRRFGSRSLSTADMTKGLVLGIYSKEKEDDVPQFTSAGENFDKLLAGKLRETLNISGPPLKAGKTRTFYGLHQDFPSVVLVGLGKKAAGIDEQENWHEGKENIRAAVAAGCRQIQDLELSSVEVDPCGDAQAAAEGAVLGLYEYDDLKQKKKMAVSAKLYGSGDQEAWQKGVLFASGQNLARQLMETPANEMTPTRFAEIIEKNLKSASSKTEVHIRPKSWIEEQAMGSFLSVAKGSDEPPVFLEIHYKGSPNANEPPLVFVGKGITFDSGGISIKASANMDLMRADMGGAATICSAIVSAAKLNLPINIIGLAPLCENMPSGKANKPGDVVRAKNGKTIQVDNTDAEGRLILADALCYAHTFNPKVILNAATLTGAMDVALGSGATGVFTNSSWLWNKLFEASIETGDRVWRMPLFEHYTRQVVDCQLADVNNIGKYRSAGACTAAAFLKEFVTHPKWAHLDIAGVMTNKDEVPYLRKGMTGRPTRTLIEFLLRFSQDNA

- Ki [1]: 0.12 µM
SMILES: CC(C)C[C@H](NC(=O)[C@@H](O)[C@H](N)CC(C)C)C(=O)O [2-(3-Amino-2-hydroxy-5-methyl-hexanoylamino)-4-methyl-pentanoic acid]

- Ki (Cytosol aminopeptidase): 3.78 µM
SMILES: CC(C)CC(NC(=O)[C@H](C)[C@@H](N)Cc1ccccc1)C(=O)O (some centres not stated) [2-(3-Amino-2-methyl-4-phenyl-butyrylamino)-4-methyl-pentanoic acid]

SMILES: CC(C)[C@H](NC(=O)OC(C)(C)C)C(=O)N[C@H](C(=O)N[C@@H](CC(=O)O)C(=O)O)C(C)C [2-[2-(2-tert-Butoxycarbonylamino-3-methyl-butyrylamino)-3-methyl-butyrylamino]-succinic acid] (Boc-Val-Val-Asp-OH)
- Ki [2]: 1400 µM

- Ki [1]: 1.24 µM
SMILES: CC(C)CC(N)C(O)C(=O)NC(C(=O)NC(CC(=O)O)C(=O)O)C(C)C (configuration not stated) [2-[2-(3-Amino-2-hydroxy-5-methyl-hexanoylamino)-3-methyl-butyrylamino]-succinic acid]

- Ki [3]: 681 µM
SMILES: CC(C)C[C@@H](N)CC(=O)N[C@H](C(=O)N[C@H](C(=O)N[C@@H](CC(=O)O)C(=O)O)C(C)C)C(C)C [2-{2-[2-(3-Amino-5-methyl-hexanoylamino)-3-methyl-butyrylamino]-3-methyl-butyrylamino}-succinic acid]

- Ki [4]: 0.89 µM
SMILES: CC(C)CCNC(=O)[C@@H](NC(=O)[C@@H](NC(=O)[C@H](O)[C@@H](N)CC(C)C)C(C)C)C(C)C [3-Amino-2-hydroxy-5-methyl-hexanoic acid {2-methyl-1-[2-methyl-1-(3-methyl-butylcarbamoyl)-propylcarbamoyl]-propyl}-amide]

- Ki [2]: 0.5 µM
SMILES: CC(C)CCNC(=O)[C@H](O)[C@@H](N)Cc1ccccc1 [3-Amino-2-hydroxy-N-(3-methyl-butyl)-4-phenyl-butyramide]

From BindingDB's records for doi:10.1021/jm00370a001 (1984)
